Measurements gathered from unrelated publications.
Protocols differ between the studies behind these lines.
Organism: Pseudomonas aeruginosa
Observed: microbial growth

CC(=O)C1=C(O)C(CC(C)C)NC1=O (stereo not shown)
MIC (PA01): > 200 µg/mL

C[n+]1c(/C=C/c2c[nH]c3ccccc23)cc(/C=C2\Sc3ccccc3N2CCCN2CCOCC2)c2ccccc21.[I-]
MIC (broth dilution; ATCCBAA2108; drug-resistant strain): > 64 µg/mL

COC(=O)c1cc(-c2cccc(NC(=O)Nc3cc(OC)ccc3OC)c2)on1
MIC (broth dilution; ATCC27853): > 64 µg/mL

CN[C@@H]1[C@H](O)[C@H](NC)[C@H]2O[C@@]3(O)C(=O)C[C@@H](C)O[C@H]3O[C@@H]2[C@H]1O
MIC (broth dilution; PAO1): 100 µg/mL

CC1(C)S[C@@H]2[C@H](NC(=O)[C@H](N)c3ccccc3)C(=O)N2[C@H]1C(=O)O
MIC (broth dilution; ATCCBAA2108; drug-resistant strain): > 64 µg/mL

CC1(C)S[C@@H]2[C@H](NC(=O)C(C(=O)O)c3ccccc3)C(=O)N2[C@H]1C(=O)O (stereo partly shown)
MIC: 50 µg/mL

C[n+]1c(/C=C/c2ccc(O)cc2)cc(/C=C2\Sc3ccccc3N2CCCN2CCCC2)c2ccccc21.[I-]
MIC (broth dilution; ATCCBAA2108; drug-resistant strain): > 64 µg/mL

COC(=O)c1cc(-c2cccc(NC(=S)Nc3ccc(OC)cc3)c2)on1
MIC (broth dilution; ATCC27853): > 64 µg/mL

Nc1nc(-c2ccc(NC(=O)Nc3cccc(-c4c[nH]c(N)n4)c3F)cc2F)c[nH]1
MIC (broth dilution; PAO1): > 200 µM

C[n+]1c(/C=C/c2c[nH]c3ccccc23)cc(/C=C2\Sc3ccccc3N2CCCN2CCCC2)c2ccccc21.[I-]
MIC (broth dilution; ATCCBAA2108; drug-resistant strain): 32 µg/mL

C[C@@H](O)[C@H]1C(=O)N2C(C(=O)O)=C(S[C@@H]3CN[C@H](C(=O)N(C)C)C3)[C@H](C)[C@H]12
MIC: 2 µg/mL

COC(=O)c1cc(-c2cccc(NC(=O)Nc3ccccc3F)c2)on1
MIC (broth dilution; ATCC27853): > 64 µg/mL

CCCCCCC#Cc1cncc(-c2nnc(Sc3ccc([N+](=O)[O-])cc3[N+](=O)[O-])n2C)c1
MIC: ≥ 20 µg/mL

CCCCCCCCCCCC(=O)OC[C@H]1O[C@@H](n2cc(C)c(=O)[nH]c2=O)C[C@@H]1O
MIC (broth dilution): 8 µg/mL

CO[C@H]1/C=C/O[C@@]2(C)Oc3c(C)c(O)c4c(O)c(c(/C=N/N5CCN(C)CC5)c(O)c4c3C2=O)NC(=O)/C(C)=C\C=C\[C@H](C)[C@H](O)[C@@H](C)[C@@H](O)[C@@H](C)[C@H](OC(C)=O)[C@@H]1C
MIC (broth dilution; ATCCBAA2108; drug-resistant strain): > 64 µg/mL

CCCCCCNC(=S)Nc1cccc(-c2cc(C(=O)OC)no2)c1
MIC (broth dilution; ATCC27853): > 64 µg/mL
